Assay results as given in ChEMBL document CHEMBL1158339, “Synthesis and anti-microbial screening of some Schiff bases of 3-amino-6,8-dibromo-2-phenylquinazolin-4(3H)-ones” (2009).
≈ marks a conversion by molar mass, not a printed value.

How the values were obtained:
Type in all cases: functional
Pseudomonas aeruginosa [1] = assay: Antibacterial activity against Pseudomonas aeruginosa ATCC 2853 after 24 hrs by paper disk diffusion technique
How it was run: (§1)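 Paper disc diffusion. Nutrient agar autoclaved 120 °C, 30 min, then inoculated at 40–50 °C with 1 ml/100 ml of a 10⁵ cfu/ml suspension matched to McFarland standard and poured to 3–4 mm. Discs impregnated with compound in dimethyl formamide are laid on the solidified agar. Plates are held 1 h at room temperature, then 24 h at 37 °C.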

Bacillus cereus [2] = assay: Antibacterial activity against Bacillus cereus ATCC 11778 after 24 hrs by paper disk diffusion technique; how it was run: as §1
Micrococcus luteus [3] = assay: Antibacterial activity against Micrococcus luteus ATCC 4698 after 24 hrs by paper disk diffusion technique; how it was run: as §1
[4] = test system: Staphylococcus epidermidis; assay: Antibacterial activity against Staphylococcus epidermidis ATCC 155 after 24 hrs by agar streak dilution method; conditions: ATCC 155, 24 h
How it was run: (§2)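 Agar streak dilution MIC. Stock […] in dimethyl formamide. Graded quantities go into molten sterile nutrient agar, poured at 40–50 °C to 3–4 mm depth and left to solidify. Plates are streaked with about 10⁵ cfu/ml bacterial suspension and incubated 24 h at 37 °C. MIC is the lowest concentration with no visible growth.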

Staphylococcus aureus [5] = assay: Antibacterial activity against Staphylococcus aureus ATCC 9144 after 24 hrs by paper disk diffusion technique; how it was run: as §1
Aspergillus fumigatus [6] = assay: Antifungal activity against Aspergillus fumigatus ATCC 46645 after 48 hrs by paper disk diffusion technique
How it was run: (§3)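 Fungal disc diffusion. Autoclaved (120 °C, 30 min) medium is inoculated at 40–50 °C with 1 ml/100 ml of a 10⁵ cfu/ml McFarland-matched suspension and poured to 3–4 mm. Compound-impregnated paper discs in dimethyl formamide are applied. Plates are held 1 h at room temperature, then incubated 48 h at 37 °C.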

[7] = test system: Staphylococcus epidermidis; assay: Antibacterial activity against Staphylococcus epidermidis ATCC 155 after 24 hrs by paper disk diffusion technique; how it was run: as §1
Escherichia coli [8] = assay: Antibacterial activity against Escherichia coli ATCC 25922 after 24 hrs by agar streak dilution method; conditions: ATCC 25922, 24 h; how it was run: as §2
Aspergillus fumigatus [9] = assay: Antifungal activity against Aspergillus fumigatus ATCC 46645 after 48 hrs by agar streak dilution method; conditions: ATCC 46645, 48 h
How it was run: (§4)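 Fungal agar streak dilution. Stock […] in dimethyl formamide. Graded quantities go into molten sterile Sabouraud dextrose agar, poured at 40–50 °C to 3–4 mm depth and left to solidify. Plates are inoculated with about 10⁵ cfu/ml suspension and incubated 48 h at 37 °C. MIC is the lowest concentration with no visible growth.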

Klebsiella pneumoniae [10] = assay: Antibacterial activity against Klebsiella pneumoniae ATCC 11298 after 24 hrs by paper disk diffusion technique; how it was run: as §1
Aspergillus niger [11] = assay: Antifungal activity against Aspergillus niger ATCC 9029 after 48 hrs by paper disk diffusion technique; how it was run: as §3
Staphylococcus aureus [12] = assay: Antibacterial activity against Staphylococcus aureus ATCC 9144 after 24 hrs by agar streak dilution method; conditions: ATCC 9144, 24 h; how it was run: as §2
Pseudomonas aeruginosa [13] = assay: Antibacterial activity against Pseudomonas aeruginosa ATCC 2853 after 24 hrs by agar streak dilution method; conditions: ATCC 2853, 24 h; how it was run: as §2
Klebsiella pneumoniae [14] = assay: Antibacterial activity against Klebsiella pneumoniae ATCC 11298 after 24 hrs by agar streak dilution method; conditions: ATCC 11298, 24 h; how it was run: as §2
Micrococcus luteus [15] = assay: Antibacterial activity against Micrococcus luteus ATCC 4698 after 24 hrs by agar streak dilution method; conditions: NCTC 2665, 24 h; how it was run: as §2
Escherichia coli [16] = assay: Antibacterial activity against Escherichia coli ATCC 25922 after 24 hrs by paper disk diffusion technique; how it was run: as §1
Aspergillus niger [17] = assay: Antifungal activity against Aspergillus niger ATCC 9029 after 48 hrs by agar streak dilution method; conditions: ATCC 9029, 48 h; how it was run: as §4
Bacillus cereus [18] = assay: Antibacterial activity against Bacillus cereus ATCC 11778 after 24 hrs by agar streak dilution method; conditions: ATCC 11778, 24 h; how it was run: as §2

Compound | inhibition zone (IZ) (Pseudomonas aeruginosa [1]) | inhibition zone (IZ) (Bacillus cereus [2]) | inhibition zone (IZ) (Micrococcus luteus [3]) | MIC [4] | inhibition zone (IZ) (Staphylococcus aureus [5]) | inhibition zone (IZ) (Aspergillus fumigatus [6]) | inhibition zone (IZ) [7] | MIC (Escherichia coli [8]) | MIC (Aspergillus fumigatus [9]) | inhibition zone (IZ) (Klebsiella pneumoniae [10]) | inhibition zone (IZ) (Aspergillus niger [11]) | MIC (Staphylococcus aureus [12]) | MIC (Pseudomonas aeruginosa [13]) | MIC (Klebsiella pneumoniae [14]) | MIC (Micrococcus luteus [15]) | inhibition zone (IZ) (Escherichia coli [16]) | MIC (Aspergillus niger [17]) | MIC (Bacillus cereus [18])
O=c1c2cc(Br)cc(Br)c2nc(-c2ccccc2)n1/N=C/c1ccccc1 | 19 mm | 20 mm | 19 mm | 33.6 µg/mL (≈ 69.5 µM) | 17 mm | 22 mm | 18 mm | 33.4 µg/mL (≈ 69.1 µM) | 11.1 µg/mL (≈ 23 µM) | 21 mm | 24 mm | 35.4 µg/mL (≈ 73.3 µM) | 28.7 µg/mL (≈ 59.4 µM) | 27.7 µg/mL (≈ 57.3 µM) | 31.8 µg/mL (≈ 65.8 µM) | 17 mm | 9.7 µg/mL (≈ 20.1 µM) | 29.4 µg/mL (≈ 60.8 µM)
COc1cc(/C=N/n2c(-c3ccccc3)nc3c(Br)cc(Br)cc3c2=O)ccc1O | 19 mm | 17 mm | 24 mm | 24.2 µg/mL (≈ 45.7 µM) | 23 mm | 23 mm | 23 mm | 31.2 µg/mL (≈ 59 µM) | 15.2 µg/mL (≈ 28.7 µM) | 23 mm | 24 mm | 21.6 µg/mL (≈ 40.8 µM) | 33.4 µg/mL (≈ 63.1 µM) | 28.2 µg/mL (≈ 53.3 µM) | 28.1 µg/mL (≈ 53.1 µM) | 24 mm | 12.7 µg/mL (≈ 24 µM) | 35.1 µg/mL (≈ 66.3 µM)
Cc1ccc(/C=N/n2c(-c3ccccc3)nc3c(Br)cc(Br)cc3c2=O)cc1 | 22 mm | 21 mm | 23 mm | 22.6 µg/mL (≈ 45.5 µM) | 18 mm | 24 mm | 20 mm | 19.8 µg/mL (≈ 39.8 µM) | 14.6 µg/mL (≈ 29.4 µM) | 19 mm | 22 mm | 31.1 µg/mL (≈ 62.6 µM) | 21.2 µg/mL (≈ 42.6 µM) | 29.1 µg/mL (≈ 58.5 µM) | 25.1 µg/mL (≈ 50.5 µM) | 24 mm | 15.2 µg/mL (≈ 30.6 µM) | 21.9 µg/mL (≈ 44 µM)
O=c1c2cc(Br)cc(Br)c2nc(-c2ccccc2)n1/N=C/c1ccccc1O | 17 mm | 21 mm | 18 mm | 21.3 µg/mL (≈ 42.7 µM) | 20 mm | 23 mm | 24 mm | 20.4 µg/mL (≈ 40.9 µM) | 13.6 µg/mL (≈ 27.2 µM) | 22 mm | 22 mm | 21.8 µg/mL (≈ 43.7 µM) | 37.2 µg/mL (≈ 74.5 µM) | 24.3 µg/mL (≈ 48.7 µM) | 28.2 µg/mL (≈ 56.5 µM) | 22 mm | 12.2 µg/mL (≈ 24.4 µM) | 19.9 µg/mL (≈ 39.9 µM)
O=c1c2cc(Br)cc(Br)c2nc(-c2ccccc2)n1/N=C/c1ccc([N+](=O)[O-])cc1 | 21 mm | 20 mm | 23 mm | 21.8 µg/mL (≈ 41.3 µM) | 22 mm | 25 mm | 22 mm | 30.2 µg/mL (≈ 57.2 µM) | 10.9 µg/mL (≈ 20.6 µM) | 20 mm | 24 mm | 22.4 µg/mL (≈ 42.4 µM) | 34.2 µg/mL (≈ 64.8 µM) | 35.7 µg/mL (≈ 67.6 µM) | 27.4 µg/mL (≈ 51.9 µM) | 23 mm | 14.4 µg/mL (≈ 27.3 µM) | 32.8 µg/mL (≈ 62.1 µM)
O=c1c2cc(Br)cc(Br)c2nc(-c2ccccc2)n1/N=C/c1cccc([N+](=O)[O-])c1 | 19 mm | 22 mm | 23 mm | 21.8 µg/mL (≈ 41.3 µM) | 21 mm | 23 mm | 22 mm | 19.8 µg/mL (≈ 37.5 µM) | 11.6 µg/mL (≈ 22 µM) | 21 mm | 25 mm | 22.6 µg/mL (≈ 42.8 µM) | 36.1 µg/mL (≈ 68.4 µM) | 34.6 µg/mL (≈ 65.5 µM) | 30.1 µg/mL (≈ 57 µM) | 26 mm | 10.7 µg/mL (≈ 20.3 µM) | 23.6 µg/mL (≈ 44.7 µM)
COc1cc(/C=N/n2c(-c3ccccc3)nc3c(Br)cc(Br)cc3c2=O)cc(OC)c1OC | 24 mm | 23 mm | 24 mm | 19.1 µg/mL (≈ 33.3 µM) | 26 mm | 24 mm | 25 mm | 18.2 µg/mL (≈ 31.7 µM) | 10.1 µg/mL (≈ 17.6 µM) | 28 mm | 26 mm | 18.9 µg/mL (≈ 33 µM) | 19.3 µg/mL (≈ 33.7 µM) | 16.7 µg/mL (≈ 29.1 µM) | 18.8 µg/mL (≈ 32.8 µM) | 27 mm | 8.6 µg/mL (≈ 15 µM) | 21.7 µg/mL (≈ 37.9 µM)
O=c1c2cc(Br)cc(Br)c2nc(-c2ccccc2)n1/N=C/c1ccc(O)cc1 | 25 mm | 21 mm | 26 mm | 20.9 µg/mL (≈ 41.9 µM) | 24 mm | 21 mm | 22 mm | 21.8 µg/mL (≈ 43.7 µM) | 10.7 µg/mL (≈ 21.4 µM) | 27 mm | 24 mm | 17.3 µg/mL (≈ 34.7 µM) | 22.6 µg/mL (≈ 45.3 µM) | 19 µg/mL (≈ 38.1 µM) | 17.2 µg/mL (≈ 34.5 µM) | 23 mm | 9.1 µg/mL (≈ 18.2 µM) | 19.3 µg/mL (≈ 38.7 µM)
CN(C)c1ccc(/C=N/n2c(-c3ccccc3)nc3c(Br)cc(Br)cc3c2=O)cc1 | 18 mm | 19 mm | 21 mm | 19.8 µg/mL (≈ 37.6 µM) | 19 mm | 22 mm | 25 mm | 29.1 µg/mL (≈ 55.3 µM) | 15.9 µg/mL (≈ 30.2 µM) | 23 mm | 19 mm | 27.9 µg/mL (≈ 53 µM) | 32.1 µg/mL (≈ 61 µM) | 22.7 µg/mL (≈ 43.1 µM) | 26.2 µg/mL (≈ 49.8 µM) | 20 mm | 14.7 µg/mL (≈ 27.9 µM) | 30.1 µg/mL (≈ 57.2 µM)
